Measurements from ChEMBL document CHEMBL3875213, “Quinolines: Microwave-assisted synthesis and their antifungal, anticancer and radical scavenger properties” (Bioorg Med Chem, 2017).
Values after ≈ are worked out from the molar mass of the structure shown. Active and inactive are the calls of the source. The rule behind the calls is not given here.

What was measured:
Candida albicans [1] = test: Growth inhibition of Candida albicans ATCC 10231 at 62.5 ug/ml incubated for 48 hrs under dark condition by broth microdilution assay relative to amphotericin B; assay type: functional; details: ATCC 10231, 48 h, read-out: GI
Summary of the method: (§1)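 Yeast broth microdilution (CLSI M27-A3), RPMI-1640, inoculum 1-5 x 10^3 CFU/mL, DMSO ≤1%, 48 h at 30 °C in a moist, dark chamber. […]. Triplicate; amphotericin B as positive control.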

[2] = Antioxidant activity assessed as fluorescent light-induced superoxide anion scavenging activity incubated for 10 mins by nitroblue tetrazolium dye based assay; assay type: functional
Summary of the method: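 Riboflavin/light superoxide system: 50 mM phosphate pH 7.8, 13 mM L-methionine, 75 µM NBT, 100 µM EDTA, 2 µM riboflavin, compound 0-200 µg/mL. Fluorescent light for 10 min at 25 °C, dark controls, scavenging measured at 575 nm. Resveratrol as reference.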

[3] = Potency index, ratio of resveratrol SC50 to compound SC50 for fluorescent light-induced superoxide anion scavenging activity
[4] = Antifungal activity against Cryptococcus neoformans ATCC 32264 incubated for 48 hrs under dark condition by broth microdilution assay; assay type: functional
Summary of the method: (§2)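 Broth microdilution per CLSI M27-A3 in RPMI-1640. Inocula adjusted to 1-5 x 10^3 CFU/mL. Stocks in DMSO (≤1%), final 3.9-250.0 µg/mL. Incubated 48 h at 30 °C in a moist, dark chamber, read at OD 405. % inhibition computed from growth and sterility control wells, run in triplicate. MIC80/MIC50 taken from four-parameter logistic concentration-response curves; amphotericin B as positive control.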

Candida albicans [5] = test: Growth inhibition of Candida albicans ATCC 10231 at 125 ug/ml incubated for 48 hrs under dark condition by broth microdilution assay relative to amphotericin B; assay type: functional; details: ATCC 10231, 48 h, read-out: GI; summary of the method: as §1
Candida albicans [6] = test: Growth inhibition of Candida albicans ATCC 10231 at 31.25 ug/ml incubated for 48 hrs under dark condition by broth microdilution assay relative to amphotericin B; assay type: functional; details: ATCC 10231, 48 h, read-out: GI; summary of the method: as §1
Candida albicans [7] = test: Growth inhibition of Candida albicans ATCC 10231 at 250 ug/ml incubated for 48 hrs under dark condition by broth microdilution assay relative to amphotericin B; assay type: functional; details: ATCC 10231, 48 h, read-out: GI; summary of the method: as §1
Candida albicans [8] = test: Antifungal activity against Candida albicans ATCC 10231 incubated for 48 hrs under dark condition by broth microdilution assay; assay type: functional; details: ATCC 10231, 48 h; summary of the method: as §2
Candida albicans [9] = test: Growth inhibition of Candida albicans ATCC 10231 at 15.62 ug/ml incubated for 48 hrs under dark condition by broth microdilution assay relative to amphotericin B; assay type: functional; details: ATCC 10231, 48 h, read-out: GI; summary of the method: as §1
Candida albicans [10] = test: Growth inhibition of Candida albicans ATCC 10231 at 7.81 ug/ml incubated for 48 hrs under dark condition by broth microdilution assay relative to amphotericin B; assay type: functional; details: ATCC 10231, 48 h, read-out: GI; summary of the method: as §1
[11] = Antioxidant activity assessed as fluorescent light-induced superoxide anion scavenging activity at 160 uM incubated for 10 mins by nitroblue tetrazolium dye based assay; assay type: functional
Summary of the method: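 Superoxide generated photochemically in 50 mM phosphate buffer pH 7.8 with 13 mM L-methionine, 75 µM nitroblue tetrazolium, 100 µM EDTA and 2 µM riboflavin. Compound at 160 µM. 10 min at 25 °C under fluorescent light; dark controls. Read at 575 nm. Resveratrol as positive control; three independent experiments in triplicate.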

[12] = Antioxidant activity assessed as DPPH radical scavenging activity incubated for 30 mins under dark condition; assay type: functional
Summary of the method: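 DPPH (100 µM) in ethanolic medium, stirred 30 min in the dark, absorbance at 517 nm. Compound varied from 0 to 160 µg/mL to find the concentration scavenging 50% of radicals. Three independent experiments, each in triplicate.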

[13] = Antiproliferative activity against human NCI-H226 cells harboring TP53 mutant after 24 hrs by MTT assay; assay type: functional, cell-based; details: NCI-H226, 24 h
Summary of the method: (§3)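 Cells grown in medium with 10% foetal bovine serum and 1% L-glutamine at 37 °C, 5% CO2, seeded at 1 x 10^5 cells/well. Exposed to compound at 1.0-1,000 µg/mL for 24 h. MTT added, absorbance read at 540 nm 3 h later. IC50 obtained by non-linear regression of viability data.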

[14] = Selectivity index, ratio of IC50 for human CCD-19Lu cells to IC50 for human Hep2C cells; assay type: functional
Summary of the method: (§4)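 Selectivity index equals IC50 in non-tumour CCD 19-Lu lung fibroblasts divided by IC50 in the tumour line. Both IC50s come from the 24 h MTT assay (read at 540 nm) over 1.0-1,000 µg/mL.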

[15] = Antiproliferative activity against human CCD-19Lu cells after 24 hrs by MTT assay; assay type: cell-based; summary of the method: as §3
NCI-H226 = test: Selectivity index, ratio of IC50 for human CCD-19Lu cells to IC50 for human NCI-H226 cells; assay type: functional; summary of the method: as §4
Candida albicans [16] = test: Growth inhibition of Candida albicans ATCC 10231 at 3.9 ug/ml incubated for 48 hrs under dark condition by broth microdilution assay relative to amphotericin B; assay type: functional; details: ATCC 10231, 48 h, read-out: GI; summary of the method: as §1
[17] = Antiproliferative activity against human Hep2C cells after 24 hrs by MTT assay; assay type: functional, cell-based; summary of the method: as §3
[18] = Antioxidant activity assessed as DPPH radical scavenging activity at 160 uM incubated for 30 mins under dark condition; assay type: functional
Summary of the method: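 Compound at 160 µM incubated with 100 µM DPPH in ethanolic medium, stirred in the dark for 30 min, read at 517 nm. Resveratrol as positive control. Three independent experiments, each in triplicate.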

[19] = Antiproliferative activity against human TOV21G harboring wild type TP53 cells after 24 hrs by MTT assay; assay type: functional, cell-based; summary of the method: as §3
[20] = Selectivity index, ratio of IC50 for human CCD-19Lu cells to IC50 for human TOV21G cells; assay type: functional; summary of the method: as §4

| SMILES | inhibition of growth at 62.5 µg/mL (Candida albicans [1]) | SC50 [2] | MIC50 [4] | MIC80 [4] | inhibition of growth at 125 µg/mL (Candida albicans [5]) | inhibition of growth at 31.25 µg/mL (Candida albicans [6]) | inhibition of growth at 250 µg/mL (Candida albicans [7]) | MIC50 (Candida albicans [8]) | MIC80 (Candida albicans [8]) | inhibition of growth at 15.62 µg/mL (Candida albicans [9]) | inhibition of growth at 7.81 µg/mL (Candida albicans [10]) | Activity [11] | SC50 [12] | IC50 [13] | IC50 [15] | Ratio IC50 (NCI-H226) | inhibition of growth at 3.9 µg/mL (Candida albicans [16]) | IC50 [17] | Activity [18] | IC50 [19] | further results |
| --- | --- | --- | --- | --- | --- | --- | --- | --- | --- | --- | --- | --- | --- | --- | --- | --- | --- | --- | --- | --- | --- |
| Oc1cccc(-c2cc(-c3ccccc3)c3cc(Br)ccc3n2)c1 | 11.2% | 121 µM | > 250 µg/mL | > 250 µg/mL | 20.2% | 7.61% | 40.9% | > 250 µg/mL | > 250 µg/mL | 4.08% | 3.15% | Active | > 250 µM |  |  |  |  |  |  |  | Ratio [3]: 2 |
| Clc1ccc(-c2cc(-c3ccccc3)c3cc(Br)ccc3n2)cc1 | 9.38% | > 250 µM | 250 µg/mL (≈ 633 µM) | > 250 µg/mL | 24.7% | 6.78% | 50.5% | 250 µg/mL (≈ 633 µM) | > 250 µg/mL | 6.88% | 0% |  | 180 µM | 1.58 µM | 528 µM | 356 | 0% | 269 µM | 45 to 55% |  | Ratio IC50 [14]: 1 |
| Brc1ccc2nc(-c3ccco3)cc(-c3ccccc3)c2c1 | 21.5% | > 250 µM | 62.5 µg/mL (≈ 178 µM) | 250 µg/mL (≈ 714 µM) | 43.2% | 13.1% | 83.3% | 62.5 µg/mL (≈ 178 µM) | 125 µg/mL (≈ 357 µM) | 8.68% | 4.37% |  | 82.7 µM | 30 µM | 631 µM | 21 | 1.75% | 102 µM | 45 to 55% | 877 µM | Ratio IC50 [14]: 6; Activity [4]: Dose-dependent effect; Ratio IC50 [20]: 0 |
| Cc1ccc(-c2cc(-c3ccccc3)c3cc(Br)ccc3n2)cc1 | 5.87% | 104 µM | 15.6 µg/mL (≈ 41.7 µM) | > 250 µg/mL | 11.1% | 2.64% | 31.5% | > 250 µg/mL | > 250 µg/mL | 3.04% | 0% | Active | 197 µM |  |  |  | 0% | 175 µM | 45 to 55% |  | Ratio [3]: 2 |
| COc1ccc2nc(-c3ccccc3)cc(-c3ccccc3)c2c1 | 12.2% | > 250 µM | 250 µg/mL (≈ 803 µM) | 250 µg/mL (≈ 803 µM) | 20.9% | 8.43% | 57.2% | 250 µg/mL (≈ 803 µM) | > 250 µg/mL | 4% | 0% |  | 168 µM | 57 µM | 925 µM | 16 | 0% | 496 µM | 45 to 55% | 110 µM | Ratio IC50 [14]: 1; Ratio IC50 [20]: 8 |
| Fc1ccc(-c2cc(-c3ccccc3)c3cc(Br)ccc3n2)cc1 | 4.13% |  | 15.6 µg/mL (≈ 41.2 µM) | > 250 µg/mL | 6.09% | 4.35% | 17.2% | > 250 µg/mL | > 250 µg/mL | 4.24% | 1.37% | Active |  |  |  |  | 0.19% | 5 µM |  | 570 µM |  |
| COc1cc(-c2cc(-c3ccccc3)c3cc(Br)ccc3n2)cc(OC)c1OC | 20.8% | > 250 µM | 62.5 µg/mL (≈ 139 µM) | 250 µg/mL (≈ 555 µM) | 52.9% | 12.9% | 82.7% | 125 µg/mL (≈ 278 µM) | 250 µg/mL (≈ 555 µM) | 7.32% | 2.99% |  | 428 µM | 61 µM | 104 µM | 1 | 0% |  |  | 493 µM | Ratio IC50 [20]: 0 |
